Common to all, as to type: cell-based
The test system of test [1] is Cystic fibrosis transmembrane conductance regulator (Homo sapiens), P13569 [F508del]. In words: Potentiator activity at CFTR F508-del mutant (unknown origin) expressed in human CFBE41o cells harboring HS-YFP assessed as increase in forskolin-stimulated aninon permeability up to 25 uM after 30 mins by fluorescence assay. In outline: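 F508del-CFTR/HS-YFP CFBE41o- cells were rescued by 24 h incubation at 27 °C, then exposed 30 min to forskolin (20 μM) plus test compound in PBS. Iodide added to final 100 mM; HS-YFP quenching rate (initial slope dF/dt) from exponential fit of final 10 s, normalized to initial background-subtracted fluorescence; compared with forskolin alone.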

For test [2] the test system is unchanged. In words: Synergistic corrector activity at CFTR F508-del mutant (unknown origin) expressed in human CFBE41o cells harboring HS-YFP preincubated for 24 hrs followed by forskolin/genistein stimulation for 30 mins in presence of VX-809 by fluorescence assay. In outline:
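CFBE41o- cells co-expressing F508del-CFTR and HS-YFP treated 24 h with compound (2, 10 or 25 μM) together with VX-809 (1 μM), then stimulated 30 min at 37 °C with forskolin (20 μM) and genistein (50 μM). Iodide influx (final 100 mM) measured as HS-YFP quenching rate.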

Test [3] has as its target Cystic fibrosis transmembrane conductance regulator (Homo sapiens, UniProt P13569, F508DEL). In words: Corrector activity at CFTR F508-del mutant (unknown origin) expressed in human CFBE41o cells harboring HS-YFP preincubated for 24 hrs followed by forskolin/genistein stimulation for 30 mins by fluorescence assay.

The source made the active and inactive calls. No cut-off for these calls is given here. A value given as a limit tells only on which side of the number the result lay.

Cystic fibrosis transmembrane conductance regulator (Homo sapiens), P13569 [F508del], sequence (P13569 as listed by the source): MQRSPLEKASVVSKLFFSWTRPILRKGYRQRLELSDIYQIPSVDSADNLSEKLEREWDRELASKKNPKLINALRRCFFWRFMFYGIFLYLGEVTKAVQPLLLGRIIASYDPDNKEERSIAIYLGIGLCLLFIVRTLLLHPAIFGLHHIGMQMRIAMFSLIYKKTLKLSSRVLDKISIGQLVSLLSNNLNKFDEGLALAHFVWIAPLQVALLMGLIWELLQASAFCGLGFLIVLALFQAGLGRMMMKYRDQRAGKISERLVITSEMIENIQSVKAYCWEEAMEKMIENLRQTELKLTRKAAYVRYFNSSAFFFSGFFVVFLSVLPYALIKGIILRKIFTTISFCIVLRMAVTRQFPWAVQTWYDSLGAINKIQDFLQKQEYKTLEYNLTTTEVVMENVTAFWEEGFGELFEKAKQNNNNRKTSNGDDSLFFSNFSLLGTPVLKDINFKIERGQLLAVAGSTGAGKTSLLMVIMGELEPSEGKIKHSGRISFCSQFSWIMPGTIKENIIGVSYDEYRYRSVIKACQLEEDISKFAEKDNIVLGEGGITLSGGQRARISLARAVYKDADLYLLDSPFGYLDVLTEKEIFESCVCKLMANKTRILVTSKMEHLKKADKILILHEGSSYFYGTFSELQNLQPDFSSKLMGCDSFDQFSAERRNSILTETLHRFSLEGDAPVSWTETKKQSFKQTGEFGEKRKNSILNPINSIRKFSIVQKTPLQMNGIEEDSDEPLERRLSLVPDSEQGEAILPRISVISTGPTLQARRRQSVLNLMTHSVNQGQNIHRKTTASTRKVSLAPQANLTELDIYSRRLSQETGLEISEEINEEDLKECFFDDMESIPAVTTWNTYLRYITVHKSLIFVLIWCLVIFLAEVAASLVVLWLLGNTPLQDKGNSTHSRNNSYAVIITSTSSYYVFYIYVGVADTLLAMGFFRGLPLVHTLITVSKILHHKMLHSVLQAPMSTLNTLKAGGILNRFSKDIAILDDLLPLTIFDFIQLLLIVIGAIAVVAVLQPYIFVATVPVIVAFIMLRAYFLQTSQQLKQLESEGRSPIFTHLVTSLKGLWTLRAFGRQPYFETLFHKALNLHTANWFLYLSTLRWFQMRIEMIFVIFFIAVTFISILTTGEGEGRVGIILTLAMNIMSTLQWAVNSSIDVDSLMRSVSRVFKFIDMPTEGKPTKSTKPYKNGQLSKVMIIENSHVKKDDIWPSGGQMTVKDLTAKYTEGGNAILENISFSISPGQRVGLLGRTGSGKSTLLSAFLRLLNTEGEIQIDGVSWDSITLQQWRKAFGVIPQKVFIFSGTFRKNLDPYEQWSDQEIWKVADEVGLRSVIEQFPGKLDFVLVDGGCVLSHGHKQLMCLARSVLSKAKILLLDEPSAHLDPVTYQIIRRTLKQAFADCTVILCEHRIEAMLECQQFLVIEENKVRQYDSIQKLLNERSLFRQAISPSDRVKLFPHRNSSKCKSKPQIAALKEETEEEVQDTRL
Cystic fibrosis transmembrane conductance regulator, sequence (P13569 as listed by the source): as above

Turning to `O=C(Nc1nc(-c2ccc(Br)cc2)cs1)C1(c2ccc3c(c2)OCO3)CC1`, the outcome in test [1] and in test [2] was inactive. Besides, the EC50 in test [3] (read-out: EC50) is 4.9 µM. On to `CC(=O)Nc1ccc(-c2csc(NC(=O)C3(c4ccc5c(c4)OCO5)CC3)n2)cc1`, for which the outcome in test [1] and in test [2] was inactive. Besides, the EC50 is over 5 µM in test [3] (read-out: EC50) and over 5.01 µM in test [3] (read-out: pEC50 (converted)). In the case of `CN(C)CCN1CCN(c2nc(-c3ccccn3)nc3c2CN(C(=O)c2ccccc2)CC3)CC1`, the EC50 in test [3] (read-out: pEC50 (converted)) was 100 µM.

With `CCOC(=O)n1nc(-c2sc(NC(=O)C(C)(C)C)nc2C)cc1Cc1ccccc1`, the EC50 in test [3] (read-out: pEC50 (converted)) is 8.51 µM. Take `C=CCc1cc(-c2sc(NC(=O)C(C)(C)C)nc2C)nn1C(=O)Nc1ccc(OC)cc1`: in test [3] (read-out: pEC50 (converted)), the EC50 was 0.933 µM.

For the molecule `O=C(Nc1nc(-c2cccc(F)c2)cs1)C1(c2ccc3c(c2)OCO3)CC1`, the result in test [1] and in test [2] was inactive. For the same molecule, the EC50 in test [3] (read-out: EC50) worked out at 2.1 µM. With `COc1ccccc1C(=O)NCCCNc1nc2cc(C)cc(C)c2cc1C#N`, in test [3] (read-out: pEC50 (converted)), the EC50 is over 100 µM.

As for `COc1ccc(Cl)cc1Cc1cc(-c2sc(NC(=O)C(C)(C)C)nc2C)nn1C(=O)NCCO`, the EC50 in test [3] (read-out: pEC50 (converted)) is 3.02 µM. As to `Cc1sc(NC(=O)C2(c3ccc4c(c3)OCO4)CC2)nc1-c1ccccc1`, the result in test [1] and in test [2] was inactive. In addition, in test [3] (read-out: EC50), the EC50 was 1.6 µM. As to `CCN(C(C)=O)C1CCN(c2nc(-c3ccccn3)nc3c2CN(Cc2ccc(Cl)cc2)CC3)C1` (centres undefined), the EC50 in test [3] (read-out: pEC50 (converted)) was 100 µM. On the same count and under the same terms, the value for `COc1cccc(C(=O)N2CCN(c3nc4cc(C)cc(C)c4cc3C#N)CC2)c1` was 100 µM. As for `CSc1cccc(NC(=O)C2(c3ccc4c(c3)OCO4)CC2)c1`, the result in test [1] and in test [2] was inactive. Besides, the EC50 in test [3] (read-out: EC50) is 8 µM. As to `Cc1sc(NC(=O)C2(c3ccc4c(c3)OCO4)CC2)nc1-c1ccc(Br)cc1`, the result in test [1] and in test [2] was inactive. Besides, the EC50 in test [3] (read-out: EC50) stood at 1.9 µM.

In the case of `Cc1sc(NC(=O)C2(c3ccc4c(c3)OCO4)CC2)nc1-c1ccc(O)cc1`, the result in test [1] and in test [2] was inactive. The EC50 in test [3] (read-out: EC50) turned out to be 3.9 µM. On to `O=C(Nc1nc(-c2cccc(O)c2)cs1)C1(c2ccc3c(c2)OC(F)(F)O3)CC1`, for which the result in test [1] and in test [2] was inactive. Also, the EC50 in test [3] (read-out: EC50) was 1.3 µM. `O=C(Nc1nc(-c2cccc(Cl)c2)cs1)C1(c2ccc3c(c2)OC(F)(F)O3)CC1`: the result in test [1] and in test [2] was inactive. For the molecule `COc1ccc(NC(=O)c2cc(-c3sc(NC(=O)C(C)(C)C)nc3C)n(-c3ccc(Br)cc3)n2)cc1`, the EC50 in test [3] (read-out: pEC50 (converted)) is 3.39 µM.

Consider `COc1ccccc1C(=O)N1CCN(c2nc3cc(C)cc(C)c3cc2C#N)CC1`, for which the EC50 in test [3] (read-out: pEC50 (converted)) was 100 µM. For the molecule `O=C(Nc1nc(-c2ccc(O)cc2)cs1)C1(c2ccc3c(c2)OC(F)(F)O3)CC1`, the outcome in test [1] and in test [2] was inactive. Also, in test [3] (read-out: EC50), the EC50 came to 1.7 µM. As to `CCOC(=O)c1sc(NC(=O)C2(c3ccc4c(c3)OCO4)CC2)nc1-c1ccc(Br)cc1`, the outcome in test [1] and in test [2] was inactive. The EC50 in test [3] (read-out: EC50) is 0.3 µM.

With `O=C(Nc1nc(-c2cccc(Cl)c2)cs1)C1(c2ccc3c(c2)OCO3)CC1`, the outcome in test [1] and in test [2] was inactive. Also, the EC50 in test [3] (read-out: EC50) is 8.2 µM.

`CN1CCN(CCCNc2nc(-c3ccncc3)nc3c2CN(Cc2ccccc2)CC3)CC1`: the EC50 in test [3] (read-out: pEC50 (converted)) is 100 µM. As for `Cc1cc(C)c2cc(C#N)c(NCCCNC(=O)c3ccccn3)nc2c1`, the EC50 in test [3] (read-out: pEC50 (converted)) was 100 µM.

As to `NC(=O)CN1CCN(c2nc(-c3cccnc3)nc3c2CN(Cc2ccccc2)CC3)CC1`, the EC50 in test [3] (read-out: pEC50 (converted)) was 100 µM.

Take `CC(=O)c1sc(NC(=O)C2(c3ccc4c(c3)OCO4)CC2)nc1C`: the result in test [1] and in test [2] was inactive. Turning to `Cc1sc(NC(=O)C2(c3ccc4c(c3)OCO4)CC2)nc1-c1cccc(Cl)c1`, the outcome in test [1] and in test [2] was inactive. For the same molecule, in test [3] (read-out: EC50), the EC50 came to 2.3 µM. Take `CN(C)CCN1CCN(c2nc(-c3cccnc3)nc3c2CN(Cc2ccccc2)CC3)CC1`: the EC50 in test [3] (read-out: pEC50 (converted)) is over 100 µM. The same measure, in the same setting: the value for `Cc1cc(C)c2cc(C#N)c(NCCCNC(=O)c3ccncc3)nc2c1` was 13.2 µM. Turning to `O=C(Nc1nc(-c2ccc(O)cc2)cs1)C1(c2ccc3c(c2)OCO3)CC1`, the result in test [1] and in test [2] was inactive. Moreover, the EC50 in test [3] (read-out: EC50) is 1.8 µM. In the case of `Cc1cc(C)c2cc(C#N)c(NCCNC(=O)c3ccccn3)nc2c1`, the EC50 in test [3] (read-out: pEC50 (converted)) is over 100 µM. In the case of `COc1ccc(NC(=O)n2nc(-c3sc(NC(=O)C(C)(C)C)nc3C)cc2Cc2cc(Cl)ccc2OC)cc1`, in test [3] (read-out: pEC50 (converted)), the EC50 is 1 µM. Regarding `O=C(O)c1ccc(-c2csc(NC(=O)C3(c4ccc5c(c4)OCO5)CC3)n2)cc1`, the outcome in test [1] and in test [2] was inactive. In addition, the figures for the EC50 in test [3] (read-out: EC50) and in test [3] (read-out: pEC50 (converted)) were over 5 µM and over 5.01 µM, respectively. Regarding `O=C(c1ccccc1)c1sc(NC(=O)C2(c3ccc4c(c3)OCO4)CC2)nc1-c1ccccc1`, the outcome in test [1] and in test [2] was inactive. Besides, the EC50 in test [3] (read-out: EC50) turned out to be 0.087 µM.

Turning to `Cc1cc(C)c2cc(C#N)c(NCCNC(=O)c3ccccc3)nc2c1`, in test [3] (read-out: pEC50 (converted)), the EC50 was over 100 µM.

Regarding `Cc1cc(C)c2cc(C#N)c(N3CCN(C(=O)c4cccnc4)CC3)nc2c1`, in test [3] (read-out: pEC50 (converted)), the EC50 was 100 µM. On the same count and under the same terms, to `Cc1cc(C)c2cc(C#N)c(N3CCN(C(=O)c4ccccn4)CC3)nc2c1` belongs 100 µM; to `Fc1ccc(CN2CCc3nc(-c4ccccn4)nc(NCCCN4CCCC4)c3C2)cc1`, 0.2 µM; to `CN(C)CCN1CCN(c2nc(-c3ccncc3)nc3c2CN(Cc2ccccc2)CC3)CC1`, 100 µM.

`CC(=O)NCCCNc1nc(-c2ccccn2)nc2c1CN(Cc1ccc(F)cc1)CC2`: the EC50 in test [3] (read-out: pEC50 (converted)) is 0.2 µM.

As for `COc1ccc(Cl)cc1Cc1cc(-c2sc(NC(=O)C(C)(C)C)nc2C)nn1C(=O)N1CCOCC1`, the EC50 in test [3] (read-out: pEC50 (converted)) is 1 µM.

For the molecule `Cc1cc(C)c2cc(C#N)c(N3CCN(C(=O)c4ccncc4)CC3)nc2c1`, the EC50 in test [3] (read-out: pEC50 (converted)) was 100 µM. With `C=CCc1cc(-c2sc(NC(=O)C(C)(C)C)nc2C)nn1C(=O)Nc1ccccc1`, the EC50 in test [3] (read-out: pEC50 (converted)) was 3.02 µM.

For the molecule `COc1ccc(Cl)cc1Nc1nc(-c2sc(NC(=O)C(C)(C)C)nc2C)cs1`, the EC50 in test [3] (read-out: pEC50 (converted)) is 0.708 µM. For the molecule `CN(C)CCN1CCN(c2nc(-c3ccccn3)nc3c2CN(Cc2ccc(F)cc2)CC3)CC1`, the EC50 in test [3] (read-out: pEC50 (converted)) is 100 µM. For the molecule `COc1ccc(CN2CCc3nc(-c4ccccn4)nc(N4CCN(CCN(C)C)CC4)c3C2)cc1`, the EC50 in test [3] (read-out: pEC50 (converted)) is 100 µM. Still for that read-out and setting: to `NC(=O)C1CCN(c2nc(-c3cccnc3)nc3c2CN(Cc2ccccc2)CC3)CC1` belongs over 100 µM; to `CN1CCN(CCCNc2nc(-c3cccnc3)nc3c2CN(Cc2ccccc2)CC3)CC1`, over 100 µM; to `Cc1nc(NC(=O)C(C)(C)C)sc1-c1cc(Cc2ccccc2)n(C(=O)NCc2ccccc2)n1`, 0.759 µM. On the same count and under the same terms, to `CN(C)CCN1CCN(c2nc(-c3ccccn3)nc3c2CN(S(=O)(=O)c2ccccc2)CC3)CC1` belongs 100 µM. Consider `COc1ccc(C(=O)N2CCN(c3nc4cc(C)cc(C)c4cc3C#N)CC2)cc1`, for which the EC50 in test [3] (read-out: pEC50 (converted)) is 100 µM.

Source of the values: ChEMBL document CHEMBL4145449, “Synthesis and biological evaluation of novel thiazole- VX-809 hybrid derivatives as F508del correctors by QSAR-based filtering tools” (Eur J Med Chem, 2018).
